Published values pooled from the literature.
Each line is one published result; the experiments were not run side by side.
Target: Serine/threonine-protein kinase haspin (HASPIN, Homo sapiens, UniProt Q8TF76)
Residues used in one study (Q8TF76 1-798): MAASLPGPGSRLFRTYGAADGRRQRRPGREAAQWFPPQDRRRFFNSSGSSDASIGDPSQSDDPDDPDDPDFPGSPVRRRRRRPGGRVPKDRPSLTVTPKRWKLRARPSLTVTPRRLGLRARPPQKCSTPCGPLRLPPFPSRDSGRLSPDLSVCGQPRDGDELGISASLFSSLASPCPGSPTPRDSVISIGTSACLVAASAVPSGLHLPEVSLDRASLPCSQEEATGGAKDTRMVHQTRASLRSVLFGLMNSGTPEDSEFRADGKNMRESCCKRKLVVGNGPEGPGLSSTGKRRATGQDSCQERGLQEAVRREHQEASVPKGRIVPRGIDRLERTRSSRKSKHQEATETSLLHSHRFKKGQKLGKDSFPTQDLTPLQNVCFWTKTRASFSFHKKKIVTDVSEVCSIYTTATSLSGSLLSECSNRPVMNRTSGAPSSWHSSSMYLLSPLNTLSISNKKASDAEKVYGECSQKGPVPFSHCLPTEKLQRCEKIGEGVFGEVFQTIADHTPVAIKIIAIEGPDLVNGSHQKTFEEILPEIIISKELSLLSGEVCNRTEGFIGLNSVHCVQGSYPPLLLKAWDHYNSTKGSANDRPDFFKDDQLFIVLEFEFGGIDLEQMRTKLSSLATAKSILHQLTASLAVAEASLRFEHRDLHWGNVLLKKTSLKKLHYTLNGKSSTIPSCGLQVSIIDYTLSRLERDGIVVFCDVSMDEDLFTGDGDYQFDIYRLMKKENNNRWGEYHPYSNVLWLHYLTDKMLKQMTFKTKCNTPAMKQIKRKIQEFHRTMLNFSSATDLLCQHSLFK

With `CCN(CC)c1ccc(C2=NNC(=O)CC2C)cc1[N+](=O)[O-]` (centres unmarked) the remaining activity was 106% (enzyme activity; inhibitor; 10 µM).
For `COc1cc(-c2cc(-c3ccc(N4CCNCC4)cc3)cnc2C)cc(OC)c1OC`, the inhibition was 3% (enzyme activity; inhibitor; 0.1 µM).
For `O=C(Nc1cnn(-c2csc(C(=O)NC3COC3)c2)c1)Nc1c(F)cccc1Cl`, the remaining activity was 111% (enzyme activity; inhibitor; 5 µM).
With `Cc1cc(NC(=O)c2cccc3cc(-c4cccc5[nH]nc(N)c45)ccc23)ccc1F` the activity vs control was 111% (enzyme activity; inhibitor; 0.1 µM).
With `CC(C)(C)c1nc(-c2cccc(NS(=O)(=O)c3c(F)cccc3F)c2F)c(-c2ccnc(N)n2)s1` the remaining activity was 147% (enzyme activity; inhibitor; radiometric; 1 µM).
`N#CCCc1ccc2c(c1)-c1[nH]c3ccc([N+](=O)[O-])cc3c1CC(=O)N2` has a remaining signal of 110% (cell-free assay; 0.5 µM).
For `Cc1sc(C(=O)NC2COC2)cc1-n1cc(NC(=O)Nc2c(F)cccc2Cl)cn1`, the remaining activity was 92.4% (enzyme activity; inhibitor; 10 µM).
For `Cc1ccc(NC(=O)c2ccc(C)c(C(F)(F)F)c2)cc1C#Cc1nn(C2CCC(O)CC2)c2ncnc(N)c12` (centres unmarked), the remaining signal was 93% (cell-free assay; 10 µM).
`Nc1ncnc2occ(-c3ccc(NC(=O)Nc4cc(C(F)(F)F)ccc4F)cc3)c12` gave a remaining signal of 43% (cell-free assay; 20 µM).
`COc1ccc2c(O[C@@H]3C[C@H]4C(=O)N[C@]5(C(=O)O)CC5/C=C\CCCCC[C@H](NC(=O)OC5CCCC5)C(=O)N4C3)cc(-c3csc(NC(=O)C(C)C)n3)nc2c1C` (some centres unmarked) gave a remaining binding of 97% (cell-free assay; competition with immobilised ligand; 1 µM).
For `O=c1c2ccccc2[nH]c(=S)n1CCN1CCC(=C(c2ccc(F)cc2)c2ccc(F)cc2)CC1`, the remaining activity was 95.4% (enzyme activity; inhibitor; 0.5 µM).
The inhibition of `CNC(=O)c1cc(Oc2ccc(NC(=O)Nc3ccc(Cl)c(C(F)(F)F)c3)cc2)ccn1` is reported as 8% (enzyme activity; inhibitor; 0.3 µM).
`CC(=O)c1c(NS(C)(=O)=O)c2cc(-c3ccc(Cl)cc3)c(-c3ccc(Cl)cc3Cl)nc2n(C)c1=O` has a remaining binding of 92% (cell-free assay; competition with immobilised ligand; 1 µM).
`O=c1cc(-c2cccc3c2Sc2ccccc2S3)oc(N2CCOCC2)c1` gave a remaining activity of 106% (enzyme activity; inhibitor; 0.5 µM).
With `Cn1cnc(Br)c1C1=CN(c2ncnc3[nH]cnc23)CCS1` the inhibition was 88.8% (enzyme activity; inhibitor; radiometric; 2 µM).
`COCCOc1nc(-c2ccc(Cl)nc2)nc2c1CN(C(=O)c1ncn3ccccc13)CC2` has a remaining binding of 100% (cell-free assay; competition with immobilised ligand; 0.1 µM).
With `CC/C(=N\NC(=O)NCc1cccc(O)c1)c1ccc(O)c(C)c1O` the inhibition was -0.2% (enzyme activity; inhibitor; 0.1 µM).
`N#Cc1ccc(Nc2ccc3[nH]c(=O)[nH]c3c2)c(Cl)c1` gave a remaining binding of 100% (cell-free assay; competition with immobilised ligand; 1 µM).
The inhibition of `Cc1ccc(Nc2nccc(N(C)c3ccc4c(C)n(C)nc4c3)n2)cc1S(N)(=O)=O` is reported as 0% (enzyme activity; inhibitor; 0.3 µM).
`Cc1c(C(=O)O)cc(-c2ccc(C3CCNCC3)cc2)c2ccc(-c3ccc(C(F)(F)F)cc3)cc12` has a remaining binding of 100% (cell-free assay; competition with immobilised ligand; 1 µM).
With `O=C1Nc2ccc(Cl)cc2C1=Cc1cc(Cl)c(O)c(Cl)c1` the remaining signal was 8.65% (cell-free assay; 0.5 µM).
With `CCCOc1ccc([C@H]2[C@H](C(=O)O)[C@@H](c3ccc4c(c3)OCO4)CN2CC(=O)Nc2c(CC)cccc2CC)cc1` the remaining binding was 62% (cell-free assay; competition with immobilised ligand; 1 µM).
`Cn1cncc1C1=CN(c2ncnc3[nH]cnc23)CCS1` has an inhibition of 88.4% (enzyme activity; inhibitor; radiometric; 2 µM).
`COc1cc2nccc(Oc3ccc(NC(=S)NC(=O)c4ccccc4C)cc3)c2cc1OC` gave a remaining activity of 95.9% (enzyme activity; inhibitor; 0.5 µM).
The remaining binding of `O=C(Nc1ccc(Oc2ccc(F)cc2)cc1)N1CCc2ncccc2[C@H]1c1ccc(F)cc1` is reported as 85% (cell-free assay; competition with immobilised ligand; 1 µM).
`CN1CCN(C(=O)c2ccc3cc(CCNc4ccnc5ccc(C#N)cc45)ccc3c2)CC1` has an inhibition of over 35% (cell-free assay; competition with immobilised ligand; 2 µM).
